# Source: PubChem
# The list is not random: actives were taken first. Their share in the collection is about 4.7%.
# Jurkat NFkB inh: lowers PMA/ionomycin-induced NF-kB signal in Jurkat cells | PMA/ionomycin-induced NF-kB luciferase reporter, luminescence | inhibition, % at 4 µM | hit rate 0.53% among 330,000 | AID 435003; in the data active = inhibition above about 50%
# IMP-1 inhibitor: blocks Pseudomonas aeruginosa IMP-1 metallo-beta-lactamase; inhibition, % at 5.6 µM; AID 1556; hit rate 0.45% among 290,000; purified IMP-1, nitrocefin hydrolysis, epi-absorbance fluorescence;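 active = inhibition above the mean plus 3 SD of all compounds in the same screening run, cut at about 4.5% in these data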;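 note: 0% = IMP-1 with DMSO and 100% = DMSO wells lacking enzyme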
#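 System – purified recombinant IMP-1 beta-lactamase · Input – IMP-1 dispensed at 0.2 nM · Timing – 15 min preincubation plus 25 min reaction at 25 °C · Signal – Epi-absorbance fluorescence, 480 nm excitation, 530 nm emission · Measure – percent IMP-1 inhibition derived from blank-referenced optical density · Controls – Enzyme-plus-DMSO low control, enzyme-free DMSO high control · Replication – singlicate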
# aSyn 5UTR inh: MLPCN primary screen, SNCA 5' untranslated region; alpha-synuclein 5'UTR reporter, inhibitor activity; inhibition, % (tested at 7.5 µM); hit rate 0.82% among 300,000; in the data active = inhibition above about 60%;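 note: H4 neuroglioblastoma cells stably carrying SNCA 5'UTR luciferase fusion; 0% = DMSO wells and 100% = positive control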
# VIM-2 inhibitor: inhibitors of Pseudomonas aeruginosa VIM-2 metallo-beta-lactamase | purified VIM-2, nitrocefin hydrolysis, epi-absorbance fluorescence | inhibition, % at 5.6 µM | hit rate 0.89% among 290,000 | AID 1527;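 active = inhibition above the mean of all tested compounds plus 3 SD, cutoff set per screening run, cut at about 7.5% in these data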;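 note: red hydrolysis product quenches plate fluorescence so inhibitors raise well fluorescence; 0% = enzyme with DMSO and 100% = DMSO without enzyme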
# Mdm2 MdmX PPI: human Mdm2/MdmX binding inhibition. O15151+Q00987. SaOS-2 split-luciferase Mdm2/MdmX complementation, luminescence. inhibition, % at 8 µM. hit rate 3% among 330,000. AID 485346;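 active = inhibition of at least 50% at 8 µM in the primary screen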
# Target sequence (O15151 whole entry, looked up): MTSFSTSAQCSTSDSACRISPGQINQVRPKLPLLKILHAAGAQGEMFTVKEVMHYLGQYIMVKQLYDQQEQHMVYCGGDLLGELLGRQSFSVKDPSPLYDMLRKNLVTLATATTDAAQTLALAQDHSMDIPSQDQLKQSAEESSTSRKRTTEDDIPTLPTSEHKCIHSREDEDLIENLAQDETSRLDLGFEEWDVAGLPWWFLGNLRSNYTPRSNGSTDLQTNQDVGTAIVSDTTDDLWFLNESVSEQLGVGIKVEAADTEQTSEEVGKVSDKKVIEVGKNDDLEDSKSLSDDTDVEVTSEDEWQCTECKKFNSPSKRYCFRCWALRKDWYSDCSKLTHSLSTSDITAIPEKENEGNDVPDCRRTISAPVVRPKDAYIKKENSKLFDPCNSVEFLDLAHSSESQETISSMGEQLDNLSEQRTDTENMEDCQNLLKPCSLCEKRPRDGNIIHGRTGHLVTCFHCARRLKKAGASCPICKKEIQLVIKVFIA
# Target sequence (Q00987 whole entry, looked up): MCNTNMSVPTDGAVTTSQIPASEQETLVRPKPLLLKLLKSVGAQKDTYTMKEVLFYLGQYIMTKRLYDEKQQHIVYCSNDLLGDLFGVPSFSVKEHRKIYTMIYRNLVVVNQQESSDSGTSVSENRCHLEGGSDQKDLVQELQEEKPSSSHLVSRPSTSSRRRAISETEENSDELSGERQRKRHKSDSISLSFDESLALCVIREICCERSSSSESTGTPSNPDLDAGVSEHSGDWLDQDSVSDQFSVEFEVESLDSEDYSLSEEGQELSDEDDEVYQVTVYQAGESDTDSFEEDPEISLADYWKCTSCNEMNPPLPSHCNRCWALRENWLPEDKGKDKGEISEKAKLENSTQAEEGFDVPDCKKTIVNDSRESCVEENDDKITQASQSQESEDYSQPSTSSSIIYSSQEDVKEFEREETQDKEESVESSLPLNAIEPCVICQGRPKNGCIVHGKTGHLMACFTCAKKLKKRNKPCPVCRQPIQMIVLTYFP
# 697 NFkB inh: inhibitors of the PMA/ionomycin-induced NF-kB reporter in 697 B cells; 697 B-cell NF-kB luciferase reporter, 16 h; inhibition, % at 4 µM; hit rate 0.33% among 330,000; in the data active = inhibition above about 35%
# * hit, by the source's call; . = no result shown.
SMILES,Jurkat NFkB inh,IMP-1 inhibitor,aSyn 5UTR inh,VIM-2 inhibitor,Mdm2 MdmX PPI,697 NFkB inh
O=C(N=Nc1c(O)[nH]c2ccc(Br)cc12)c1cc(-c2cccs2)nc2ccccc12,.,-2,81*,-3,.,.
Cc1cc(-c2[nH]nc3c2C(c2cccc(O)c2)C(C#N)=C(N)O3)c(C)s1 (stereo unspecified),13,6.8*,10,3,-11,23
Cc1ccc(-c2nc3cc(Cl)ccc3o2)cc1,-135,-4,-61,-5,-118,-198
Cc1ccc2oc(=O)c3cc(C(=O)NCCN4CCc5ccccc5C4)sc3c2c1,-3,-4,10,3,1,6
COc1cccc2sc(N(CCN(C)C)C(=O)c3ccc4c(c3)CCCC4)nc12,4,0,0,-1,13,-21
O=C(N/C(=C\c1ccc(Cl)cc1)C(=O)N1CCOCC1)c1ccc([N+](=O)[O-])cc1,-5,1,4,1,-6,-21
Cn1c2ccccc2c2nnc(SCC(=O)NC3CC3)nc21,4,1,-2,9.2*,-2,2
CC(=O)C1C(=O)c2c(cccc2[N+](=O)[O-])C1=Nc1ccc(S(N)(=O)=O)cc1 (stereo unspecified),-10,2,6,-3,18,-7
COc1ccccc1COC(=O)C(NC(=O)c1ccc(C)cc1)C(C)C (stereo unspecified),-1,.,.,.,18,18
Cc1ccccc1-c1nnc2c3ccccc3c(C)nn12,15,-2,23,0,0,3
O=C1/C(=C\c2ccc(O)cc2)SC(=S)N1Cc1ccccc1,8,2,2,1,36,3
Cc1ccc(NS(=O)(=O)c2ccc3c(c2)CCN3C(=O)CCC(=O)O)cc1Cl,-6,-3,-9,0,28,19
COc1cc(OC)c2c(C)cc(=O)oc2c1,-15,4.9*,6,3,34,-12
COc1ccc(C)cc1N(C(=O)c1snc(C(N)=O)c1N)C(C(=O)NC1CCCCC1)c1ccc(C)o1 (stereo unspecified),-2,-6,-4,-4,2,27
COC(=O)c1ccc2nc(-c3ccc4c(c3)OCO4)cn2c1,-75,-3,95*,0,37,-112
CC1CC1C(=O)N1CCN(S(=O)(=O)c2cccc(F)c2)CC1 (stereo unspecified),12,.,5,.,12,-1
O=C(CN1C(=O)NC2(CCCc3ccccc32)C1=O)c1ccccc1F (stereo unspecified),-11,.,.,.,20,5
COc1cc(CCNC(=O)c2ccccc2NC(=O)C2=C(C)OCCS2)cc(OC)c1OC,-12,-2,12,-3,4,-8
COc1ccc(-c2cc(=O)c3c(O)c(OC)c(O)cc3o2)cc1,-69,-2,70*,-1,-99,-188
CCN(CC)C(=O)Cn1c(C)c(/C=C/c2cc[n+](C)cc2)c2ccccc21,3,2,-8,3,11,7
COc1ccc(CNC(=O)C(OC(C)=O)c2ccccn2)cc1 (stereo unspecified),-17,5.8*,-3,-1,-17,-29
CSCCC(NS(=O)(=O)c1ccc2c(c1)oc(=O)n2C)C(=O)NCc1cccs1 (stereo unspecified),0,-1,-16,-2,-1,21
COc1cccc(CN2C(=O)NC3(CCCCCC3)C2=O)c1,0,-4,1,-1,17,6
Cc1c(N/N=C(\C#N)C(=O)c2ccc(Cl)cc2)c(=O)n(-c2ccccc2)n1C,.,-2,86*,-5,.,.
O=C(CSc1nnc(-c2ccccc2F)o1)Nc1ccc(N2CCOCC2)cc1,-2,.,.,.,14,5
SMILES,Jurkat NFkB inh,IMP-1 inhibitor,aSyn 5UTR inh,VIM-2 inhibitor,Mdm2 MdmX PPI,697 NFkB inh
Cc1ccccc1NC(=O)C1CCCN1S(=O)(=O)c1ccccc1C(F)(F)F (stereo unspecified),8,.,.,.,-11,11
Cc1cc(NC(=O)CN2CCN(Cc3ccccc3)CC2)nc2c1c(=O)oc1ccccc12,-3,0,-6,8.3*,47,0
COc1ccc(CCNC(=O)C(=O)NCC2OCCN2S(=O)(=O)c2cc(F)ccc2F)cc1 (stereo unspecified),10,-4,-1,-5,-7,1
Cc1nc(NCCc2ccc(S(N)(=O)=O)cc2)c2c3c(sc2n1)CCC3,15,-3,-116,7.9*,2,-16
CN1C(=O)N(C)c2cccc3cccc1c23,-4,-2,-5,9.3*,4,2
COc1ccc(/C=C2\SC(=N)N(c3nccs3)C2=O)cc1OC,-9,-8,65*,-3,17,-2
Cc1cc(C)c(S(=O)(=O)Nc2cc(SCC(=O)O)c(O)c3ccccc23)cc1C,.,-1,67*,0,.,.
CSc1nc(N(C)CCO)c2sc3nc(-c4ccco4)c4c(c3c2n1)CCC4,-26,11*,-25,1,15,-60
CCn1c(=NC(=O)CN2C(=O)CCC2=O)sc2c(OC)ccc(OC)c21,-5,4.6*,-5,0,15,-9
CC(=O)N1c2ccc(F)c(F)c2C[C@H]1C,-9,.,.,.,2,-1
O=C(NN1C(=O)/C(=C/c2ccc(O)cc2)SC1=S)c1ccccc1O,-5,4.8*,6,1,3,-3
Cc1ccc(CSc2nc3ccncc3[nH]2)cc1,15,-1,73*,-2,-112,-19
Cc1c([N+](=O)[O-])ccc(S(=O)(=O)N2CCC(C(N)=O)CC2)c1C,-5,-2,-9,-1,2,-6
COc1ccc(S(=O)(=O)NCC2CCC(C(=O)NCCCN3CCCC3=O)CC2)cc1 (stereo unspecified),17,-2,-3,1,-8,-30
CCC1=C/C(=C/N(C)c2ccccc2)C(=O)S1,5,6.1*,-62,3,11,6
COc1c(O)c(=O)n2c3ccccc3c3ccnc1c32,-4,.,-3,.,16,22
CN(CCCNC(=O)c1cc2c(=O)[nH]c3ccccc3c2n1C)Cc1ccccc1,-9,-1,-17,8.1*,2,-11
Cn1c(=N)n(CC(=O)c2ccc(F)cc2)c2ccccc21,-1,-3,76*,-2,23,-159
Oc1ccc(-c2c(C3=CCCCC3)sc3ccccc23)cc1,.,5.1*,-11,0,.,.
Cc1ccc2[nH]c(=O)c3cc(C(=O)NCCN4CCN(C)CC4)sc3c2c1,-7,0,-4,12*,15,-13
S=C(NCc1cccs1)Nc1cccc(Cl)c1,1,-1,-9,-4,4,27
COc1cc(-c2ccc3c(=O)c4ccccc4n(C)c3c2)cc(OC)c1OC,-14,-1,-42,12*,36,-23
CC1(C)c2ssc(=S)c2-c2ccccc2N1C(=O)c1ccco1,8,-2,5,-3,25,-17
COCC(C)NC(=O)Cc1ccc(F)cc1 (stereo unspecified),13,-1,6,-4,2,1
